In ChEMBL document CHEMBL2331108, “Synthesis and biological evaluation of a new series of hexahydro-2H-pyrano[3,2-c]quinolines as novel selective σ1 receptor ligands” (J Med Chem, 2013):

Columns and labels:
[1] = Displacement of [3H]-Di-o-tolyguanidine from guinea pig sigma2 receptor after 120 mins by liquid scintillation counting analysis; set-up: species or system Cavia porcellus
[2] = target: Sigma non-opioid intracellular receptor 1 (Homo sapiens, UniProt Q99720); assay: Displacement of [3H]-(+)-pentazocine from human sigma1 receptor transfected in HEK293 cells after 120 mins by liquid scintillation counting analysis; type: cell-based
Cytochrome P450 2C19 = Cytochrome P450 2C19 (Homo sapiens, UniProt P33261); assay: Inhibition of human recombinant CYP2C19; type: ADME
[3] = target: Voltage-gated inwardly rectifying potassium channel KCNH2 (Homo sapiens, UniProt Q12809); assay: Binding affinity to human ERG channel by patch clamp assay
Liver microsomes [4] = assay: Intrinsic clearance in human liver microsomes assessed per milligram of protein; type: ADME, Microsome
Mus musculus [5] = assay: Antinociceptive activity in CD1 mouse assessed as inhibition of capsaicin-induced mechanical hypersensitivity at 80 mg/kg, po administered 30 mins before capsaicin-challenge measured after 15 mins; type: functional
Liver microsomes [6] = assay: Intrinsic clearance in rat liver microsomes assessed per milligram of protein; type: ADME, Microsome
Cytochrome P450 2C9 = Cytochrome P450 2C9 (Homo sapiens, UniProt P11712); assay: Inhibition of human recombinant CYP2C9; type: ADME
Mus musculus [7] = assay: Antinociceptive activity in CD1 mouse assessed as inhibition of formalin-induced pain at 80 mg/kg, ip administered 15 mins before formalin-challenge measured after 15 to 30 mins; type: functional; details: route intraperitoneal
How it was run: (§1)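 Male CD1 mice, 6–8 weeks old (n = 8–12 per group), were dosed ip at 10 mL/kg in 0.5% HPMC vehicle. 15 min later, 20 μL of 2.5% formalin (0.92% formaldehyde) was injected into the right hind paw, midplantar. Licking/biting time was scored 0–5 min (phase I) and 15–30 min (phase II).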

[8] = Dissociation constant, pKa of the compound; type: physicochemical
How it was run: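 pKa measured experimentally by pH-metric titration on an automated GlpKa instrument.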

Cytochrome P450 3A4 = Cytochrome P450 3A4 (Homo sapiens, UniProt P08684); assay: Inhibition of human recombinant CYP3A4; type: ADME
Mus musculus [9] = assay: Antinociceptive activity in CD1 mouse assessed as inhibition of formalin-induced pain at 40 mg/kg, ip administered 15 mins before formalin-challenge measured after 15 to 30 mins; type: functional; details: route intraperitoneal; how it was run: as §1
Cytochrome P450 1A2 = target: T1, Cytochrome P450 1A2 (Homo sapiens, UniProt P05177); assay: Inhibition of human recombinant CYP1A2; type: ADME
T1 sequence (P05177 whole entry): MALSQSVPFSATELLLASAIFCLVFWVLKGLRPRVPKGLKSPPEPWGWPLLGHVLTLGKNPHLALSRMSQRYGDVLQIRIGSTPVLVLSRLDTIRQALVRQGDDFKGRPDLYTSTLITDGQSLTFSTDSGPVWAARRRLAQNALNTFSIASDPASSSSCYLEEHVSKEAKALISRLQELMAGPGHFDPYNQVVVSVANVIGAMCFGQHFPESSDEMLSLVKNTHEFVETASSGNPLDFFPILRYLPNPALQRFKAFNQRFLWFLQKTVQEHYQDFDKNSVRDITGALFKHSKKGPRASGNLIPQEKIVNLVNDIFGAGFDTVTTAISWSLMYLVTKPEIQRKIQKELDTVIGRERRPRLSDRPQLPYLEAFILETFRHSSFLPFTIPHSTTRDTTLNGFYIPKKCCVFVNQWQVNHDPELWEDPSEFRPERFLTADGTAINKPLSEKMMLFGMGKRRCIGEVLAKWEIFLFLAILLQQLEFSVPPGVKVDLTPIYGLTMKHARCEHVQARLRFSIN

HepG2 [10] = assay: Cytotoxicity against human HepG2 cells up to 100 uM by neutral red uptake assay; type: cell-based
Liver = assay: Intrinsic clearance in mouse liver microsomes assessed per milligram of protein; type: ADME, Microsome
HepG2 [11] = assay: Cytotoxicity against human HepG2 cells up to 100 uM by MTT assay; type: cell-based
Cytochrome P450 2D6 = Cytochrome P450 2D6 (Homo sapiens, UniProt P10635); assay: Inhibition of human recombinant CYP2D6; type: ADME
Salmonella typhimurium = assay: Genotoxicity in Salmonella typhimurium by Ames test; type: toxicity, organism-based; details: salmonella enterica subsp. enterica serovar typhimurium
[12] = target: 5-hydroxytryptamine receptor 2B (Homo sapiens, UniProt P41595); assay: Binding affinity to human 5-HT2B receptor
[13] = Kinetic solubility of the compound; type: physicochemical; details: read-out: Kinetic_solubility
How it was run: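 Kinetic solubility: compound solution at 1% DMSO in phosphate buffer, pH 7.4, quantified by HPLC.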

Mus musculus [14] = assay: Antinociceptive activity in ip dosed CD1 mouse assessed as inhibition of formalin-induced pain administered 15 mins before formalin-challenge measured after 15 to 30 mins; type: functional, organism-based; how it was run: as §1

Sequence of Sigma non-opioid intracellular receptor 1 (Q99720 whole entry): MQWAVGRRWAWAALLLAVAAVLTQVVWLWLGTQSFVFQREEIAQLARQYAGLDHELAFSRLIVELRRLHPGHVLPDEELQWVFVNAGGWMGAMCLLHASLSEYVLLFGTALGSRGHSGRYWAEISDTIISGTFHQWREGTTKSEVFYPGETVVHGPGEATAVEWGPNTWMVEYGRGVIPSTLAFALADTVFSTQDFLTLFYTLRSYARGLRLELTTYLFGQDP
Sequence of Cytochrome P450 3A4 (P08684 whole entry): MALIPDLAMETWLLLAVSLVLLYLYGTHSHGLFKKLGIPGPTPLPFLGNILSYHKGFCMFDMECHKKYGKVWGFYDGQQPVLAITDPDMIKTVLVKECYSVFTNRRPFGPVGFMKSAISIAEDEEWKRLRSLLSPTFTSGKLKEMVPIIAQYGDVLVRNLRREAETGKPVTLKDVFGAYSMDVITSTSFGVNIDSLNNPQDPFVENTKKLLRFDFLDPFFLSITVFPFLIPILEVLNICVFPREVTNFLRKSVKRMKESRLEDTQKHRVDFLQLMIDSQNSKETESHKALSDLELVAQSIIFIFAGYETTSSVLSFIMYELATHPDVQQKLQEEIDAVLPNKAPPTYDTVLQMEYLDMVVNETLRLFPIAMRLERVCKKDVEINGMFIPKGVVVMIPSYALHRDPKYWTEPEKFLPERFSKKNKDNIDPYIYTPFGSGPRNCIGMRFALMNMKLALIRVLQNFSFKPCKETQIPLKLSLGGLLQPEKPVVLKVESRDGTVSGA
Sequence of Cytochrome P450 2C19 (P33261 whole entry): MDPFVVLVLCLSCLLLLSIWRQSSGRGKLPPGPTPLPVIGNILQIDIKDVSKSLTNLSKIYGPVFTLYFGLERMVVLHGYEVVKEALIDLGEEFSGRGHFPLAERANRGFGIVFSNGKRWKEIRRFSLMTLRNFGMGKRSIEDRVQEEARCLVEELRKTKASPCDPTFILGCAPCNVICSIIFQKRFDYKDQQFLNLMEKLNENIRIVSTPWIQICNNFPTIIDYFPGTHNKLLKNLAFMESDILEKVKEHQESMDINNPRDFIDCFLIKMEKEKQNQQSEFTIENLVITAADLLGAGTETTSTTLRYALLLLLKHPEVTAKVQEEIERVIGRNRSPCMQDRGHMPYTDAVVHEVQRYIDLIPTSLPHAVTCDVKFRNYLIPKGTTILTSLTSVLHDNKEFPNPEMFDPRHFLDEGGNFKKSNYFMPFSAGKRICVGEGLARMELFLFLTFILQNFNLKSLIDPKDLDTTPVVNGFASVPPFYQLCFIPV
Sequence of Cytochrome P450 2C9 (P11712 whole entry): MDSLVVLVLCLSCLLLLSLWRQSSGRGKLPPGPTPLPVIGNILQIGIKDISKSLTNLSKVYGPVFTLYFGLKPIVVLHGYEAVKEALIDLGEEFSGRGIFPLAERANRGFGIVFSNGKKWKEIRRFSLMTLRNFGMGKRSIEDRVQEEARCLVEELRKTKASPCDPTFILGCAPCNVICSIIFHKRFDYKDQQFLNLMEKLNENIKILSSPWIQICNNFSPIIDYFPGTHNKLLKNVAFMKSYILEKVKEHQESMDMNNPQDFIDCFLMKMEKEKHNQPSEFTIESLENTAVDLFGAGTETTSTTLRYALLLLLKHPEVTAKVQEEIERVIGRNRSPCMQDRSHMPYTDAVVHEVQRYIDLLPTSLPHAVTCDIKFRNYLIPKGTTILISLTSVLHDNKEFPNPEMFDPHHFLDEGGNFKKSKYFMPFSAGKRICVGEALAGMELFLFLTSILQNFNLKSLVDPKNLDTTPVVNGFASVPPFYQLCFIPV
Sequence of 5-hydroxytryptamine receptor 2B (P41595 whole entry): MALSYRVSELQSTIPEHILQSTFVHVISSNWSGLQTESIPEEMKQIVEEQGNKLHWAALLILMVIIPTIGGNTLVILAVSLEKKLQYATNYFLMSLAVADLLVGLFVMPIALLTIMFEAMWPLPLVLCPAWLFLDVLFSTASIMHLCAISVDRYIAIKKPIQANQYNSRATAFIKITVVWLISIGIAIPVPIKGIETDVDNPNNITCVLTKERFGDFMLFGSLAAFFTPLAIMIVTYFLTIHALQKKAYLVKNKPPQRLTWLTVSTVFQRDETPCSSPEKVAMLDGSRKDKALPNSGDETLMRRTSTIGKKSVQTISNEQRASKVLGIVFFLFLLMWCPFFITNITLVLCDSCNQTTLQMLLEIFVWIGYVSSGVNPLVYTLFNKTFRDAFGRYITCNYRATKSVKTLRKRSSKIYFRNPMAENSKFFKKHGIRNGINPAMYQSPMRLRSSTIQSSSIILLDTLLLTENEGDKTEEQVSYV
Sequence of Voltage-gated inwardly rectifying potassium channel KCNH2 (Q12809 whole entry): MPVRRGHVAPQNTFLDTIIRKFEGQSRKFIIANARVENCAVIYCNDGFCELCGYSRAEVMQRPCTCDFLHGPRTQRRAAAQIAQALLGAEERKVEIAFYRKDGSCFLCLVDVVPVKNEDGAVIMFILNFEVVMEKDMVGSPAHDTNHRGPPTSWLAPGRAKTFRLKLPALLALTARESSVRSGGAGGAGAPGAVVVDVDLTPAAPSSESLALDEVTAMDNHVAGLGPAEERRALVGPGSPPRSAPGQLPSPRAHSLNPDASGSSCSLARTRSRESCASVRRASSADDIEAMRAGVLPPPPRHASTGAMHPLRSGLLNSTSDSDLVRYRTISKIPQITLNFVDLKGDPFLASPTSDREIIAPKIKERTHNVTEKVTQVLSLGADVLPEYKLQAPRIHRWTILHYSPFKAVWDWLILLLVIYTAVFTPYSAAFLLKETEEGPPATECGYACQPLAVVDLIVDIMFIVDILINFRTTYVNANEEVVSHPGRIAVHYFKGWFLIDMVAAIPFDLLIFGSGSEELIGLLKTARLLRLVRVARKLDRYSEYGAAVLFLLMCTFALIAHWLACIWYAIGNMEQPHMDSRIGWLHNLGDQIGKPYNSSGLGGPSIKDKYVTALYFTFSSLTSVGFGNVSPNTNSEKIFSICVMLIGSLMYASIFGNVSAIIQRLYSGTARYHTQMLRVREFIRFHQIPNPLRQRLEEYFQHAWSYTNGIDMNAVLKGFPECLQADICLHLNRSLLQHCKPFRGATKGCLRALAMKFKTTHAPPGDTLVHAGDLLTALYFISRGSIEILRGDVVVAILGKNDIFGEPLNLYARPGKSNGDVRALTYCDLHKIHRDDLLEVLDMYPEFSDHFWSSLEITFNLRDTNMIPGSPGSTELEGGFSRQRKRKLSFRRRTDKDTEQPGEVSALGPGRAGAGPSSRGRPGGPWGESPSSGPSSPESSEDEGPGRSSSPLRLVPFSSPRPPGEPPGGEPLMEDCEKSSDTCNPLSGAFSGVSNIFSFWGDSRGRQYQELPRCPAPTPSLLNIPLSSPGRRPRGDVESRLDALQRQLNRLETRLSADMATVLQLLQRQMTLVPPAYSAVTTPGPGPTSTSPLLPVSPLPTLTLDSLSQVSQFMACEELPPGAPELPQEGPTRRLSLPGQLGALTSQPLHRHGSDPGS
Sequence of Cytochrome P450 2D6 (P10635 whole entry): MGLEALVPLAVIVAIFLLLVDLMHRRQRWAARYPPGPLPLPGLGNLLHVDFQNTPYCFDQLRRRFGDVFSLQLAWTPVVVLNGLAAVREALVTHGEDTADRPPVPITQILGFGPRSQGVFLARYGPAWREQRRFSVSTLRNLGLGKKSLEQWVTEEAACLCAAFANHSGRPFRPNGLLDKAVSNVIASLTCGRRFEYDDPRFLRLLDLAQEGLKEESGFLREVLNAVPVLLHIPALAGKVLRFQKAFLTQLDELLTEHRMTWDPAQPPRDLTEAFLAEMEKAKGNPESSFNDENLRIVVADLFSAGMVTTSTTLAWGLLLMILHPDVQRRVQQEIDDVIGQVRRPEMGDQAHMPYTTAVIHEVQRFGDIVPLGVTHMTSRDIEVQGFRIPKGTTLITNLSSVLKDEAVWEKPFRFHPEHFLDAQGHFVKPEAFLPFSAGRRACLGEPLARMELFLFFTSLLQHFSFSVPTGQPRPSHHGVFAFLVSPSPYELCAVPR

For `CCCNS(=O)(=O)c1ccc2c(c1)[C@H]1OCCC[C@H]1[C@@H](C1CCCCC1)N2` (racemic), the Ki [1] was 1000 nM and the Ki [2] was greater than 1000 nM.
For `CCCCCc1ccc2c(c1)[C@H]1OCCC[C@H]1[C@@H](C1CCCCC1)N2` (racemic), the Ki [2] was 43 nM.
For `Clc1ccccc1Oc1ccc2c(c1)[C@H]1OCCC[C@H]1[C@@H](C1CCCCC1)N2` (racemic), the Ki [1] was 1000 nM and the Ki [2] was greater than 1000 nM.
In the case of `c1ccc2c(c1)N[C@H](C1CCCCC1)[C@@H]1CCCO[C@H]21` (racemic), the Ki [1] is reported as 1000 nM and the Ki [2] is reported as greater than 1000 nM.
Compound `CC(C)CCOc1ccc2c(c1)[C@H]1OCC[C@H]1[C@@H](C1CCCCC1)N2` (racemic) has a Ki [1] of 1000 nM and a Ki [2] of 108 nM.
`CC(C)CCOc1ccc2c(c1)[C@H]1OCCC[C@H]1[C@@H](C1CCOCC1)N2` [listing 1 of 2 here] showed an IC50 (Cytochrome P450 2C19) greater than 5000 nM, an IC50 [3] greater than 10000 nM and a CLH (Liver microsomes [4]) of 5 µL/min. The inhibition in vivo at 80 mg/kg (Mus musculus [5]) was 63%, the CLH (Liver microsomes [6]) was 21.7 µL/min and the IC50 (Cytochrome P450 2C9) was greater than 5000 nM. It also gave an inhibition in vivo at 80 mg/kg (Mus musculus [7]) of 81%, a pKa [8] of 3.8 and an IC50 (Cytochrome P450 3A4) greater than 5000 nM. The inhibition in vivo at 40 mg/kg (Mus musculus [9]) was 40%, the IC50 (Cytochrome P450 1A2) was greater than 5000 nM and the Activity (HepG2 [10]) was “Non-toxic”. The Ki [1] was 1000 nM, the CLH (Liver) was 15.1 µL/min and the Activity (HepG2 [11]) was “Non-toxic”. For the same compound, the Ki [2] was 30 nM, the IC50 (Cytochrome P450 2D6) was greater than 5000 nM and the Activity (Salmonella typhimurium) was “Non-toxic”. The Ki [12] was 5300 nM.
Work on `CCCCCc1ccc2c(c1)[C@H]1OCCC[C@H]1[C@@H](C1CCOCC1)N2` (racemic) yielded a Ki [1] of 1000 nM and a Ki [2] of 67 nM.
`c1ccc(-c2ccc3c(c2)[C@H]2OCCC[C@H]2[C@@H](C2CCCCC2)N3)cc1` (racemic) gave a Ki [1] of 1000 nM and a Ki [2] greater than 1000 nM.
For `CC(C)CCOc1ccc2c(c1)[C@H]1OCCC[C@H]1[C@@H](C1CCNCC1)N2` (racemic), the Ki [1] was 1000 nM and the Ki [2] was 536 nM.
`CCCCOc1ccc2c(c1)[C@H]1OCCC[C@H]1[C@@H](c1ccccc1)N2` (racemic) gave a Ki [1] of 1000 nM and a Ki [2] greater than 1000 nM.
`Clc1ccc(Oc2ccc3c(c2)[C@H]2OCCC[C@H]2[C@@H](C2CCCCC2)N3)cc1Cl` (racemic) showed a Ki [1] of 1000 nM and a Ki [2] of 79 nM.
Work on `Clc1ccc(Oc2ccc3c(c2)[C@H]2OCCC[C@H]2[C@@H](C2CCCCC2)N3)cc1` (racemic) yielded a solubility kinetic [13] of less than 0.4 µM, a Ki [1] greater than 1000 nM and a Ki [2] of 194 nM.
In the case of `c1cc2c(cc1C1CCCCC1)[C@H]1OCCC[C@H]1[C@@H](C1CCCCC1)N2` (racemic), the Ki [1] is reported as 1000 nM and the Ki [2] is reported as greater than 1000 nM.
With `CCN1CCC([C@H]2Nc3ccc(OCCC(C)C)cc3[C@H]3OCCC[C@H]32)CC1` (racemic) the Ki [1] was 1000 nM and the Ki [2] was 317 nM.
In the case of `CC(C)CCOc1ccc2c(c1)[C@@H]1OCCC[C@@H]1[C@H](C1CCCCC1)N2`, the Ki [1] is reported as 1000 nM and the Ki [2] is reported as greater than 1000 nM.
With `CC(C)CCOc1ccc2c(c1)[C@H]1OCCC[C@H]1[C@@H](C1CCCCC1)N2` the solubility kinetic [13] was less than 1 µM, the Ki [1] was 1000 nM and the Ki [2] was 14 nM.
Compound `CCCCOc1ccc2c(c1)[C@H]1OCCC[C@H]1[C@@H](C1CC1)N2` (racemic) has a Ki [1] of 1000 nM and a Ki [2] greater than 1000 nM.
`CC(C)CCOc1ccc2c(c1)[C@H]1OCCC[C@H]1[C@@H](C1CCCC1)N2` (racemic) gave a Ki [1] of 1000 nM and a Ki [2] of 124 nM.
`c1ccc(Oc2ccc3c(c2)[C@H]2OCCC[C@H]2[C@@H](C2CCCCC2)N3)cc1` (racemic) showed a Ki [1] of 1000 nM and a Ki [2] greater than 1000 nM.
Work on `Clc1ccc(Oc2ccc3c(c2)[C@H]2OCCC[C@H]2[C@H](C2CCCCC2)N3)cc1` (racemic) yielded a Ki [1] of 1000 nM and a Ki [2] greater than 1000 nM.
With `CCCCCc1ccc2c(c1)[C@H]1OCCC[C@H]1[C@@H](C(CC)CC)N2` (racemic) the Ki [1] was 1000 nM and the Ki [2] was 410 nM.
In the case of `CCCCCc1ccc2c(c1)[C@H]1OCC[C@H]1[C@@H](C1CCCCC1)N2` (racemic), the Ki [1] is reported as 1000 nM and the Ki [2] is reported as 245 nM.
For `Fc1ccc(COc2ccc3c(c2)[C@H]2OCCC[C@H]2[C@@H](C2CCCCC2)N3)cc1` (racemic), the Ki [1] was 1000 nM and the Ki [2] was greater than 1000 nM.
`Clc1ccc(Oc2ccc3c(c2)[C@H]2OCC[C@H]2[C@@H](C2CCCCC2)N3)cc1` (racemic) gave a Ki [1] of 1000 nM and a Ki [2] of 302 nM.
`CCCCCc1ccc2c(c1)[C@@H]1OCCC[C@@H]1[C@H](C1CCCCC1)N2` showed a Ki [1] of 1000 nM and a Ki [2] greater than 1000 nM.
`CC(C)CCOc1ccc2c(c1)[C@@H]1OCCC[C@@H]1[C@H](C1CCOCC1)N2` gave a Ki [1] of 1000 nM and a Ki [2] greater than 1000 nM.
With `CCCCOc1ccc2c(c1)[C@H]1OCCC[C@H]1[C@@H](C1CCCCC1)N2` (racemic) the Ki [1] was 1000 nM and the Ki [2] was 178 nM.
Compound `CCCCOc1ccc2c(c1)[C@H]1OCC[C@H]1[C@@H](C1CCCCC1)N2` (racemic) has a Ki [1] of 1000 nM and a Ki [2] greater than 1000 nM.
Work on `CC(C)CCOc1ccc2c(c1)[C@H]1OCCC[C@H]1[C@@H](C1CCOCC1)N2` (racemic) yielded a Ki [2] of 84 nM.
Work on `Clc1cccc(Oc2ccc3c(c2)[C@H]2OCCC[C@H]2[C@H](C2CCCCC2)N3)c1` (racemic) yielded a Ki [1] of 1000 nM and a Ki [2] greater than 1000 nM.
With `CC(C)CCOc1ccc2c(c1)[C@H]1OCCC[C@H]1[C@@H](C1CCOCC1)N2` [listing 2 of 2 here] the inhibition (Mus musculus [14]) was “Dose-dependent effect”.
`Clc1cccc(Oc2ccc3c(c2)[C@H]2OCCC[C@H]2[C@@H](C2CCCCC2)N3)c1` (racemic) gave a Ki [1] of 1000 nM and a Ki [2] of 377 nM.
With `CCCCCc1ccc2c(c1)[C@H]1OCCC[C@H]1[C@@H](C1CCCCC1)N2` the solubility kinetic [13] was less than 1 µM, the Ki [1] was 1000 nM and the Ki [2] was 19 nM.
Compound `O=C(CCCN1CCC(O)(c2ccc(Cl)cc2)CC1)c1ccc(F)cc1` [HALOPERIDOL] has a Ki [1] of 1000 nM.
In the case of `Cc1cc(OCCN2CCOCC2)nn1-c1ccc2ccccc2c1`, the Ki [1] is reported as 1000 nM.
With `O=C(Nc1ccc2c(c1)[C@H]1OCCC[C@H]1[C@@H](C1CCCCC1)N2)c1ccccc1` (racemic) the Ki [1] was 1000 nM and the Ki [2] was greater than 1000 nM.
With `CCCCc1ccc2c(c1)[C@H]1OCCC[C@H]1[C@@H](C1CCCCC1)N2` (racemic) the Ki [1] was 1000 nM and the Ki [2] was greater than 1000 nM.
`CC(C)CCOc1ccc2c(c1)[C@H]1OCCC[C@H]1[C@@H](C1CCN(Cc3ccccc3)CC1)N2` (racemic) gave a solubility kinetic [13] of less than 1 µM, a Ki [1] of 1000 nM and a Ki [2] of 15 nM.
In the case of `CC(C)CCOc1ccc2c(c1)[C@H]1OCCC[C@H]1[C@@H](C1CCCCC1)N2` (racemic), the Ki [2] is reported as 52 nM.
